Measured values from ChEMBL document CHEMBL4396917, “Synthesis and biological evaluation of novel benzylidene-succinimide derivatives as noncytotoxic antiangiogenic inhibitors with anticolorectal cancer activity in vivo” (Eur J Med Chem, 2019).
Calls of active or inactive are those of the source. No cut-off for these calls is given here.

Columns and labels:
[1] = Induction of apoptosis in VEGF-stimulated HUVEC assessed as viable cells at 1 uM after 24 hrs by Annexin V-FITC/propidium iodide staining based flow cytometric analysis (reference value: 69.6%); format: cell-based; conditions: human, read-out: Activity
In short: (§1)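 HUVECs plated at 5×10^5 per well and treated 24 h with 1, 5, 10 or 20 μM. Detached and adherent cells were pooled, washed in ice-cold PBS and resuspended in fresh medium. 1×10^5 cells were stained with annexin-V-FITC in annexin-V buffer for 20 min in the dark, then PI (50 μg/mL) was added. Read-out by flow cytometry.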

HUVEC [2] = assay: Induction of apoptosis in VEGF-stimulated HUVEC assessed as necrotic cells at 1 uM after 24 hrs by Annexin V-FITC/propidium iodide staining based flow cytometric analysis (reference value: 12.1%); format: cell-based; conditions: human; in short: as §1
[3] = Induction of apoptosis in VEGF-stimulated HUVEC assessed as viable cells at 5 uM after 24 hrs by Annexin V-FITC/propidium iodide staining based flow cytometric analysis (reference value: 69.6%); format: cell-based; conditions: human, read-out: Activity; in short: as §1
HUVEC [4] = assay: Induction of apoptosis in VEGF-stimulated HUVEC assessed as necrotic cells at 5 uM after 24 hrs by Annexin V-FITC/propidium iodide staining based flow cytometric analysis (reference value: 12.1%); format: cell-based; conditions: human; in short: as §1
HUVEC [5] = assay: Induction of apoptosis in VEGF-stimulated HUVEC assessed as late apoptotic cells at 10 uM after 24 hrs by Annexin V-FITC/propidium iodide staining based flow cytometric analysis (reference value: 11.3%); format: cell-based; conditions: human; in short: as §1
HT-29 [6] = assay: Induction of apoptosis in human HT-29 cells assessed as late apoptotic cells at 1 uM after 24 hrs by Annexin V-FITC/propidium iodide staining based flow cytometric analysis (reference value: 13.4%); format: cell-based; conditions: ht-29, 24 h
HT-29 [7] = assay: Induction of apoptosis in human HT-29 cells assessed as necrotic cells at 5 uM after 24 hrs by Annexin V-FITC/propidium iodide staining based flow cytometric analysis (reference value: 1.3 to 3.9%); format: cell-based; conditions: ht-29, 24 h
HT-29 [8] = assay: Induction of apoptosis in human HT-29 cells assessed as early apoptotic cells at 20 uM after 24 hrs by Annexin V-FITC/propidium iodide staining based flow cytometric analysis (reference value: 1.9%); format: cell-based; conditions: ht-29, 24 h
HT-29 [9] = assay: Induction of apoptosis in human HT-29 cells assessed as late apoptotic cells at 20 uM after 24 hrs by Annexin V-FITC/propidium iodide staining based flow cytometric analysis (reference value: 13.4%); format: cell-based; conditions: ht-29, 24 h
[10] = Induction of apoptosis in human HT-29 cells assessed as viable cells at 5 uM after 48 hrs by Annexin V-FITC/propidium iodide staining based flow cytometric analysis (reference value: 81.1%); format: cell-based; conditions: read-out: Activity
HT-29 [11] = assay: Induction of apoptosis in human HT-29 cells assessed as early apoptotic cells at 5 uM after 48 hrs by Annexin V-FITC/propidium iodide staining based flow cytometric analysis (reference value: 5.3%); format: cell-based; conditions: ht-29, 48 h
HT-29 [12] = assay: Induction of apoptosis in human HT-29 cells assessed as late apoptotic cells at 5 uM after 48 hrs by Annexin V-FITC/propidium iodide staining based flow cytometric analysis (reference value: 12.3%); format: cell-based; conditions: ht-29, 48 h
HT-29 [13] = assay: Induction of apoptosis in human HT-29 cells assessed as necrotic cells at 5 uM after 48 hrs by Annexin V-FITC/propidium iodide staining based flow cytometric analysis (reference value: 1.3%); format: cell-based; conditions: ht-29, 48 h
[14] = Induction of apoptosis in human HT-29 cells assessed as viable cells at 5 uM after 72 hrs by Annexin V-FITC/propidium iodide staining based flow cytometric analysis (reference value: 81.1%); format: cell-based; conditions: read-out: Activity
HT-29 [15] = assay: Induction of apoptosis in human HT-29 cells assessed as early apoptotic cells at 5 uM after 72 hrs by Annexin V-FITC/propidium iodide staining based flow cytometric analysis (reference value: 5.3%); format: cell-based; conditions: ht-29, 72 h
HT-29 [16] = assay: Induction of apoptosis in human HT-29 cells assessed as caspase-3 cleavage up to 20 uM after 24 to 72 hrs by Western blot analysis; format: cell-based
HUVEC [17] = assay: Inhibition of Akt/mTOR signalling in VEGF-induced HUVEC assessed as reduction in AKT phosphorylation at Ser473 residue at 1 to 20 uM pre-incubated for 1.5 hrs followed by VEGF stimulation and measured after 30 mins by Western blot analysis; format: cell-based; conditions: Homo sapiens
In short: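 HUVECs were starved overnight, pretreated 1.5 h with 1, 5, 10 or 20 μM, then stimulated with VEGF (50 ng/mL) for 30 min. Lysates were equalized by Bradford assay, about 20 μg protein was resolved on gradient SDS-PAGE and immunoblotted with phospho-specific antibodies. Detection by HRP secondary antibodies and ECL.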

HT-29 [18] = assay: Inhibition of Akt/mTOR signalling in human HT-29 cells assessed as reduction in AKT phosphorylation at Ser473 residue incubated for 24 hrs by immunoblot analysis; format: cell-based
In short: (§2)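 HT29 cells were exposed to the indicated concentrations for 24 h. Cell lysates were then immunoblotted for the phosphorylated proteins.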

HT-29 [19] = assay: Inhibition of Akt/mTOR signalling in human HT-29 cells assessed as reduction in STAT3 phosphorylation at Tyr705 residue incubated for 24 hrs by immunoblot analysis; format: cell-based; in short: as §2
[20] = molecular target: Mitogen-activated protein kinase 3 (Homo sapiens) (UniProt P27361); assay: Inhibition of ERK1 (unknown origin) at 10 uM using myelin basic protein as substrate in presence of [gamma-33P]-ATP by scintillation counting analysis relative to control
In short: (§3)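 Radiometric kinase panel run by a contract lab. Kinase (5–10 mU) in 25 mM Tris pH 7.5, 0.02 mM EGTA, 0.66 mg/mL myelin basic protein, magnesium acetate and [γ-33P]-ATP (about 500 cpm/pmol). Started with Mg-ATP mix, 40 min at room temperature, stopped with 3% phosphoric acid. Spotted on P30 filters, washed in 75 mM phosphoric acid and methanol, scintillation counted. Mean ± SD of three independent experiments.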

[21] = molecular target: Mitogen-activated protein kinase 1 (Homo sapiens) (UniProt P28482); assay: Inhibition of ERK2 (unknown origin) at 10 uM using myelin basic protein as substrate in presence of [gamma-33P]-ATP by scintillation counting analysis relative to control; in short: as §3
HT-29 [22] = assay: Antitumor activity against human HT-29 cells xenografted in mouse assessed as reduction in tumour volume at 60 mg/kg, po administered every other day for 3 weeks and measured at 20 days post-treatment relative to control; format: functional; conditions: HT-29, po
HT-29 [23] = assay: Antiangiogenic activity against human HT-29 cells xenografted in mouse assessed as mean vessel density in tumour at 20 to 60 mg/kg, po administered every other day for 3 weeks measured at 20 days post-treatment; format: functional
HT-29 [24] = assay: Antiangiogenic activity in human HT-29 cells assessed as decrease in secreted MMP2 activity at 1 to 20 uM after 24 hrs by gelatin zymography; format: functional, cell-based
In short: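 HT29 cells treated 1, 5, 10 or 20 μM for 24 h; supernatant run non-reducing on 10% SDS-PAGE with 2% gelatin; SDS removed with 2% Triton X-100, gel incubated 48 h at 37°C in Tris pH 7.5/NaCl/CaCl2 buffer, Coomassie stained; clear MMP-2 and MMP-9 bands quantified by densitometry.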

HUVEC [25] = assay: Antimigratory activity in HUVEC assessed as reduction in VEGF-induced cell migration at 1 to 2.5 uM by wound healing assay; conditions: Homo sapiens, TDE = time-dependent effect

Mitogen-activated protein kinase 1 (Homo sapiens), sequence (P28482 whole entry): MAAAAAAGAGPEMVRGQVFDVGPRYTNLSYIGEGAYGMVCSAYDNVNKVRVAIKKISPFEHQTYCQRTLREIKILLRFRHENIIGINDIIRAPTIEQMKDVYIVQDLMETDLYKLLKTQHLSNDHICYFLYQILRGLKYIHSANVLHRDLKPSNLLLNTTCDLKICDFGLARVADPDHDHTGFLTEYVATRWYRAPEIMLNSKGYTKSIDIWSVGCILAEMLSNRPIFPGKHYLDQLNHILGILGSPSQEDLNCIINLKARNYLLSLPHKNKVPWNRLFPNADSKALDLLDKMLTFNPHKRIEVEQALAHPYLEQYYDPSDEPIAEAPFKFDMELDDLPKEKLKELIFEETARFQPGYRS
Mitogen-activated protein kinase 3 (Homo sapiens), sequence (P27361 whole entry): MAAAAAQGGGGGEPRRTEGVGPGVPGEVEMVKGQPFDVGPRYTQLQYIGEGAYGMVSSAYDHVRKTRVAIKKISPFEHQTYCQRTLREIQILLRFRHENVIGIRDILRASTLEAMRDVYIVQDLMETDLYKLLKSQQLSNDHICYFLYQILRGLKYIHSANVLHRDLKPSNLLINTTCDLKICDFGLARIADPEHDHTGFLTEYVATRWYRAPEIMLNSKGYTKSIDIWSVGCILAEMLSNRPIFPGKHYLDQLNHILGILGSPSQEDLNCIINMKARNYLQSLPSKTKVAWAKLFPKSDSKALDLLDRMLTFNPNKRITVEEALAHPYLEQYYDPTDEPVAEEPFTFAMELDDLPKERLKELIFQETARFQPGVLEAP

inhibition [20]: 50 to 70%
inhibition [21]: 50 to 70%
SMILES: COc1ccc(NC(=O)c2cccc(/C=C3\CC(=O)N(c4ccc(C)cc4)C3=O)c2)cc1
viability at 24 h, 1 µM [1]: 72.6%
Activity (HUVEC [2]): 6.2%
viability at 24 h, 5 µM [3]: 75.4%
Activity (HUVEC [4]): 4.8%
Activity (HUVEC [5]): 11.7%
Activity (HT-29 [6]): 14.4%
Activity (HT-29 [7]): 0.8 to 4.7%
Activity (HT-29 [8]): 1.7%
Activity (HT-29 [9]): 17.1%
viability at 48 h, 5 µM [10]: 76.1%
Activity (HT-29 [11]): 9.7%
Activity (HT-29 [12]): 13.1%
Activity (HT-29 [13]): 1.1%
viability at 72 h, 5 µM [14]: 76.9%
Activity (HT-29 [15]): 9.8%
Activity (HT-29 [16]): Non-Toxic
inhibition (HUVEC [17]): Active
inhibition (HT-29 [18]): Dose-dependent effect
inhibition (HT-29 [19]): Dose-dependent effect
inhibition in vivo at 60 mg/kg (HT-29 [22]): 53.5%
Activity (HT-29 [23]): 5%
inhibition (HT-29 [24]): Active
inhibition (HUVEC [25]): Tde
